Where a SMILES comes first, the peptide text is derived from it. Bridges are numbered along the chain shown (N, C = ends). [ ]: non-standard residue; d: D form. Abu = CC[C@H](N)C(=O)O
Biological target: Furin (Homo sapiens, UniProt P09958)
Assay: Inhibition of recombinant soluble human furin using pyroGlu-Arg-Thr-Lys-Arg-methyl-coumaryl-7-amide as substrate measured after 1 hr
In short: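 Soluble human recombinant furin was tested in a competitive kinetic assay. Ki is reported as the mean ± SD of at least two independent experiments.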

Chain of Furin (P09958 whole entry): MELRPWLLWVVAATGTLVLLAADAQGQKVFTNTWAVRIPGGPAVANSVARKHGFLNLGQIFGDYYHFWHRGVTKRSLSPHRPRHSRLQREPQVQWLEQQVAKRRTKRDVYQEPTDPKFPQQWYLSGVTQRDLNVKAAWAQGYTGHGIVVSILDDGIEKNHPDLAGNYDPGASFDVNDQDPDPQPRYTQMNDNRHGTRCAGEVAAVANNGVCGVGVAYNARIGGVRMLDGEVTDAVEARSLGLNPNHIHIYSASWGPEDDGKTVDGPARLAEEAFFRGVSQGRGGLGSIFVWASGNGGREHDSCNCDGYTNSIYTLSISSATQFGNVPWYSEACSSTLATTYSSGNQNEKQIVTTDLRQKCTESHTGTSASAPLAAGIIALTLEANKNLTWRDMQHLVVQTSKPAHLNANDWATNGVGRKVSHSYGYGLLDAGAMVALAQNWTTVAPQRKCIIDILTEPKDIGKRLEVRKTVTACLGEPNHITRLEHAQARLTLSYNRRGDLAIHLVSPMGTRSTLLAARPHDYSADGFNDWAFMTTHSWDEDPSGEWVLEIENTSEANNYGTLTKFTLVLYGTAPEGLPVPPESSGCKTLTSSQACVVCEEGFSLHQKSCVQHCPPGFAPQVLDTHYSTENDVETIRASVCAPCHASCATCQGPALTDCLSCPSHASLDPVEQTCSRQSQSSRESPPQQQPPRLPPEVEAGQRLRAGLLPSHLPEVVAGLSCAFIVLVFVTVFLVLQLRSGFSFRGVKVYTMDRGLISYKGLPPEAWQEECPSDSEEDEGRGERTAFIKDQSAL

`CC(=O)N[C@@H](CCCNC(=N)N)C(=O)N[C@@H](C)C(=O)N[C@@H](CCCNC(=N)N)C(=O)N[C@H]1CCCCNC(=O)[C@H](CCCNC(=N)N)NC(=O)[C@H](CCCCN)NC(=O)[C@H](CCCCN)NC(=O)[C@H](CCCNC(=N)N)NC(=O)[C@H]([C@@H](C)O)NC1=O` (Ac-RARKTRKKR; lactam 4-C) gave a Ki of 2500 nM.
For `CC(=O)N[C@@H](CCCNC(=N)N)C(=O)N[C@@H](C)C(=O)N[C@@H](CC(N)=O)C(=O)N[C@@H](CCCNC(=N)N)C(=O)N[C@@H](CCCNC(=N)N)C(=O)N[C@@H](CCCCN)C(=O)N[C@@H](CCCCN)C(=O)N[C@@H](CCCNC(=N)N)C(=O)N[C@H](C(N)=O)[C@@H](C)O`, the Ki was 27 nM.
`CC(=O)N[C@@H](CCCNC(=N)N)C(=O)N[C@@H](C)C(=O)N[C@H](C(=O)N[C@@H](CCCNC(=N)N)C(=O)N[C@@H](CCCNC(=N)N)C(=O)N[C@@H](CCCCN)C(=O)N[C@@H](CCCCN)C(=O)N[C@@H](CCCNC(=N)N)C(=O)N[C@H](C(N)=O)[C@@H](C)O)[C@@H](C)O` gave a Ki of 28 nM.
`CC(=O)N[C@@H](CCCNC(=N)N)C(=O)N[C@@H](C)C(=O)N[C@@H](CCCNC(=N)N)C(=O)N[C@@H](Cc1c[nH]c2ccccc12)C(=O)N[C@@H](CCCNC(=N)N)C(=O)N[C@@H](CCCCN)C(=O)N[C@@H](CCCCN)C(=O)N[C@@H](CCCNC(=N)N)C(=O)N[C@H](C(N)=O)[C@@H](C)O` gave a Ki of 47 nM.
For `CC[C@H](C)[C@H](NC(=O)[C@H](CCCNC(=N)N)NC(=O)[C@H](C)NC(=O)[C@H](CO)NC(C)=O)C(=O)N[C@@H](CCCNC(=N)N)C(=O)N[C@@H](CCCCN)C(=O)N[C@@H](CCCCN)C(=O)N[C@@H](CCCNC(=N)N)C(=O)N[C@H](C(N)=O)[C@@H](C)O` (Ac-SARIRKKRT-NH2), the Ki was 8 nM.
Compound `CC(=O)N[C@@H](CCCNC(=N)N)C(=O)N[C@@H](C)C(=O)N[C@@H](CCCNC(=N)N)C(=O)N[C@@H](CC(=O)O)C(=O)N[C@@H](CCCNC(=N)N)C(=O)N[C@@H](CCCCN)C(=O)N[C@@H](CCCCN)C(=O)N[C@@H](CCCNC(=N)N)C(=O)N[C@H](C(N)=O)[C@@H](C)O` has a Ki of 130 nM.
Compound `CC(=O)N[C@@H](CCCNC(=N)N)C(=O)N[C@@H](C)C(=O)N[C@@H](CCCNC(=N)N)C(=O)N[C@@H](CC(C)C)C(=O)N[C@@H](CCCNC(=N)N)C(=O)N[C@@H](CCCCN)C(=O)N[C@@H](CCCCN)C(=O)N[C@@H](CCCNC(=N)N)C(=O)N[C@H](C(N)=O)[C@@H](C)O` has a Ki of 11 nM.
`CC(=O)N[C@@H](CCCNC(=N)N)C(=O)N[C@@H](CO)C(=O)N[C@@H](CCCNC(=N)N)C(=O)N[C@@H](CCCNC(=N)N)C(=O)N[C@@H](CCCNC(=N)N)C(=O)N[C@@H](CCCCN)C(=O)N[C@@H](CCCCN)C(=O)N[C@@H](CCCNC(=N)N)C(=O)N[C@H](C(N)=O)[C@@H](C)O` showed a Ki of 15 nM.
Compound `CC(=O)N[C@@H](CCCNC(=N)N)C(=O)N[C@@H](C)C(=O)N[C@@H](CCCNC(=N)N)C(=O)N[C@@H](C)C(=O)N[C@@H](CCCNC(=N)N)C(=O)N[C@@H](CCCCN)C(=O)N[C@@H](CCCCN)C(=O)N[C@@H](CCCNC(=N)N)C(=O)N[C@H](C(N)=O)[C@@H](C)O` has a Ki of 11 nM.
`CC(=O)N[C@@H](CCC(=O)O)C(=O)N[C@@H](C)C(=O)N[C@@H](CCCNC(=N)N)C(=O)N[C@@H](CCCNC(=N)N)C(=O)N[C@@H](CCCNC(=N)N)C(=O)N[C@@H](CCCCN)C(=O)N[C@@H](CCCCN)C(=O)N[C@@H](CCCNC(=N)N)C(=O)N[C@H](C(N)=O)[C@@H](C)O` was tested, and the Ki was 11 nM.
Work on `CC(=O)N[C@@H](CCCNC(=N)N)C(=O)N[C@@H](C)C(=O)N[C@@H](C)C(=O)N[C@@H](CCCNC(=N)N)C(=O)N[C@@H](CCCNC(=N)N)C(=O)N[C@@H](CCCCN)C(=O)N[C@@H](CCCCN)C(=O)N[C@@H](CCCNC(=N)N)C(=O)N[C@H](C(N)=O)[C@@H](C)O` yielded a Ki of 23 nM.
`CC(=O)N[C@@H](Cc1ccc(O)cc1)C(=O)N[C@@H](C)C(=O)N[C@@H](CCCNC(=N)N)C(=O)N[C@@H](CCCNC(=N)N)C(=O)N[C@@H](CCCNC(=N)N)C(=O)N[C@@H](CCCCN)C(=O)N[C@@H](CCCCN)C(=O)N[C@@H](CCCNC(=N)N)C(=O)N[C@H](C(N)=O)[C@@H](C)O` gave a Ki of 18 nM.
With `CC(=O)N[C@@H](CCCNC(=N)N)C(=O)N[C@@H](C)C(=O)N[C@@H](CC(C)C)C(=O)N[C@@H](CCCNC(=N)N)C(=O)N[C@@H](CCCNC(=N)N)C(=O)N[C@@H](CCCCN)C(=O)N[C@@H](CCCCN)C(=O)N[C@@H](CCCNC(=N)N)C(=O)N[C@H](C(N)=O)[C@@H](C)O` the Ki was 14 nM.
`CC(=O)N[C@@H](CCCNC(=N)N)C(=O)N[C@@H](C)C(=O)N[C@@H](CO)C(=O)N[C@@H](CCCNC(=N)N)C(=O)N[C@@H](CCCNC(=N)N)C(=O)N[C@@H](CCCCN)C(=O)N[C@@H](CCCCN)C(=O)N[C@@H](CCCNC(=N)N)C(=O)N[C@H](C(N)=O)[C@@H](C)O` showed a Ki of 29 nM.
`CC[C@H](C)[C@H](NC(C)=O)C(=O)N[C@@H](C)C(=O)N[C@@H](CCCNC(=N)N)C(=O)N[C@@H](CCCNC(=N)N)C(=O)N[C@@H](CCCNC(=N)N)C(=O)N[C@@H](CCCCN)C(=O)N[C@@H](CCCCN)C(=O)N[C@@H](CCCNC(=N)N)C(=O)N[C@H](C(N)=O)[C@@H](C)O` was tested, and the Ki was 11 nM.
`CC(=O)N[C@@H](CCCNC(=N)N)C(=O)N[C@@H](C)C(=O)N[C@@H](CCCNC(=N)N)C(=O)NC1(C(=O)N[C@@H](CCCNC(=N)N)C(=O)N[C@@H](CCCCN)C(=O)N[C@@H](CCCCN)C(=O)N[C@@H](CCCNC(=N)N)C(=O)N[C@H](C(N)=O)[C@@H](C)O)CCCC1` gave a Ki of 50 nM.
`CSCC[C@H](NC(=O)[C@H](C)NC(=O)[C@H](CCCNC(=N)N)NC(C)=O)C(=O)N[C@@H](CCCNC(=N)N)C(=O)N[C@@H](CCCNC(=N)N)C(=O)N[C@@H](CCCCN)C(=O)N[C@@H](CCCCN)C(=O)N[C@@H](CCCNC(=N)N)C(=O)N[C@H](C(N)=O)[C@@H](C)O` gave a Ki of 31 nM.
With `CC(=O)N[C@@H](CC(C)C)C(=O)N[C@@H](C)C(=O)N[C@@H](CCCNC(=N)N)C(=O)N[C@@H](CCCNC(=N)N)C(=O)N[C@@H](CCCNC(=N)N)C(=O)N[C@@H](CCCCN)C(=O)N[C@@H](CCCCN)C(=O)N[C@@H](CCCNC(=N)N)C(=O)N[C@H](C(N)=O)[C@@H](C)O` the Ki was 12 nM.
Work on `CC(=O)N[C@@H](CCCNC(=N)N)C(=O)N[C@@H](C)C(=O)N[C@@H](CCCNC(=N)N)C(=O)NCC(=O)N[C@@H](CCCNC(=N)N)C(=O)N[C@@H](CCCCN)C(=O)N[C@@H](CCCCN)C(=O)N[C@@H](CCCNC(=N)N)C(=O)N[C@H](C(N)=O)[C@@H](C)O` yielded a Ki of 36 nM.
Work on `CC(=O)N[C@@H](CCCNC(=N)N)C(=O)N[C@@H](Cc1c[nH]c2ccccc12)C(=O)N[C@@H](CCCNC(=N)N)C(=O)N[C@@H](CCCNC(=N)N)C(=O)N[C@@H](CCCNC(=N)N)C(=O)N[C@@H](CCCCN)C(=O)N[C@@H](CCCCN)C(=O)N[C@@H](CCCNC(=N)N)C(=O)N[C@H](C(N)=O)[C@@H](C)O` yielded a Ki of 29 nM.
In the case of `CC[C@H](C)[C@H](NC(=O)[C@H](CCCNC(=N)N)NC(=O)[C@H](C)NC(=O)[C@H](CCC(=O)O)NC(C)=O)C(=O)N[C@@H](CCCNC(=N)N)C(=O)N[C@@H](CCCCN)C(=O)N[C@@H](CCCCN)C(=O)N[C@@H](CCCNC(=N)N)C(=O)N[C@H](C(N)=O)[C@@H](C)O` (Ac-EARIRKKRT-NH2), the Ki is reported as 12 nM.
For `CC(=O)N[C@H](CO)C(=O)N[C@@H](C)C(=O)N[C@@H](CCCNC(=N)N)C(=O)N[C@@H](CCCNC(=N)N)C(=O)N[C@@H](CCCNC(=N)N)C(=O)N[C@@H](CCCCN)C(=O)N[C@@H](CCCCN)C(=O)N[C@@H](CCCNC(=N)N)C(=O)N[C@H](C(N)=O)[C@@H](C)O`, the Ki was 11 nM.
`CC(=O)N1CCC[C@H]1C(=O)N[C@@H](C)C(=O)N[C@@H](CCCNC(=N)N)C(=O)N[C@@H](CCCNC(=N)N)C(=O)N[C@@H](CCCNC(=N)N)C(=O)N[C@@H](CCCCN)C(=O)N[C@@H](CCCCN)C(=O)N[C@@H](CCCNC(=N)N)C(=O)N[C@H](C(N)=O)[C@@H](C)O` gave a Ki of 10 nM.
`CC(=O)N[C@@H](CCCCN)C(=O)N[C@@H](C)C(=O)N[C@@H](CCCNC(=N)N)C(=O)N[C@@H](CCCNC(=N)N)C(=O)N[C@@H](CCCNC(=N)N)C(=O)N[C@@H](CCCCN)C(=O)N[C@@H](CCCCN)C(=O)N[C@@H](CCCNC(=N)N)C(=O)N[C@H](C(N)=O)[C@@H](C)O` was tested, and the Ki was 13 nM.
Work on `CC(=O)N[C@@H](CCCNC(=N)N)C(=O)N[C@@H](CC(=O)O)C(=O)N[C@@H](CCCNC(=N)N)C(=O)N[C@@H](CCCNC(=N)N)C(=O)N[C@@H](CCCNC(=N)N)C(=O)N[C@@H](CCCCN)C(=O)N[C@@H](CCCCN)C(=O)N[C@@H](CCCNC(=N)N)C(=O)N[C@H](C(N)=O)[C@@H](C)O` yielded a Ki of 33 nM.
In the case of `CC(=O)N[C@@H](CCCNC(=N)N)C(=O)N[C@@H](C)C(=O)N[C@@H](CCCNC(=N)N)C(=O)N[C@@H](Cc1c[nH]cn1)C(=O)N[C@@H](CCCNC(=N)N)C(=O)N[C@@H](CCCCN)C(=O)N[C@@H](CCCCN)C(=O)N[C@@H](CCCNC(=N)N)C(=O)N[C@H](C(N)=O)[C@@H](C)O`, the Ki is reported as 22 nM.
In the case of `CC(=O)N[C@@H](CC(=O)O)C(=O)N[C@@H](C)C(=O)N[C@@H](CCCNC(=N)N)C(=O)N[C@@H](CCCNC(=N)N)C(=O)N[C@@H](CCCNC(=N)N)C(=O)N[C@@H](CCCCN)C(=O)N[C@@H](CCCCN)C(=O)N[C@@H](CCCNC(=N)N)C(=O)N[C@H](C(N)=O)[C@@H](C)O`, the Ki is reported as 20 nM.
`CC[C@H](NC(C)=O)C(=O)N[C@@H](C)C(=O)N[C@@H](CCCNC(=N)N)C(=O)N[C@H](C(=O)N[C@@H](CCCNC(=N)N)C(=O)N[C@@H](CCCCN)C(=O)N[C@@H](CCCCN)C(=O)N[C@@H](CCCNC(=N)N)C(=O)N[C@H](C(N)=O)[C@@H](C)O)[C@@H](C)CC` (Ac-[Abu]ARIRKKRT-NH2) was tested, and the Ki was 6 nM.
`CC(=O)N[C@@H](CCCNC(=N)N)C(=O)N[C@@H](C)C(=O)N[C@H](C(=O)N[C@@H](CCCNC(=N)N)C(=O)N[C@@H](CCCNC(=N)N)C(=O)N[C@@H](CCCCN)C(=O)N[C@@H](CCCCN)C(=O)N[C@@H](CCCNC(=N)N)C(=O)N[C@H](C(N)=O)[C@@H](C)O)C(C)C` showed a Ki of 21 nM.
`CC(=O)N[C@@H](CCCNC(=N)N)C(=O)N[C@@H](CCC(N)=O)C(=O)N[C@@H](CCCNC(=N)N)C(=O)N[C@@H](CCCNC(=N)N)C(=O)N[C@@H](CCCNC(=N)N)C(=O)N[C@@H](CCCCN)C(=O)N[C@@H](CCCCN)C(=O)N[C@@H](CCCNC(=N)N)C(=O)N[C@H](C(N)=O)[C@@H](C)O` gave a Ki of 19 nM.
With `CC(=O)N[C@@H](CCCNC(=N)N)C(=O)N[C@@H](C)C(=O)N[C@@H](CCCNC(=N)N)C(=O)N[C@@H](CO)C(=O)N[C@@H](CCCNC(=N)N)C(=O)N[C@@H](CCCCN)C(=O)N[C@@H](CCCCN)C(=O)N[C@@H](CCCNC(=N)N)C(=O)N[C@H](C(N)=O)[C@@H](C)O` the Ki was 9 nM.
